Experimental data published in ChEMBL document CHEMBL3352503, “An investigation of in vitro cytotoxicity and apoptotic potential of aromatic diselenides” (Bioorg Med Chem Lett, 2014).
Active and inactive are the calls of the source. No cut-off for these calls is given here.

Key:
[1] = Cytotoxicity against human HL60 cells after 48 hrs by MTT assay; format: functional, cell-based; settings: HL-60, 48 h
In short: (§1)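 Cells grown at 37°C, 5% CO2 with 10% heat-inactivated FBS, penicillin, streptomycin and L-glutamine: HL-60 (suspension) in RPMI-1640, PC-3 in MEM. Seeded 6000 cells/well, exposed 48 h to a range of concentrations (DMSO vehicle, final below 1%). MTT (2.5 mg/mL) added for 4 h, formazan dissolved in DMSO, OD at 540 nm (ref. 620 nm); growth vs untreated cells.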

[2] = Cytotoxicity against human PC3 cells after 48 hrs by MTT assay; format: functional, cell-based; settings: PC-3, 48 h; in short: as §1
HT-29 = assay: Cytotoxicity against human HT-29 cells after 48 hrs by MTT assay; format: functional, cell-based; settings: HT-29, 48 h
[3] = Cytotoxicity against human 786-O cells after 48 hrs by MTT assay; format: functional, cell-based; settings: 786-0, 48 h
[4] = Cytotoxicity against human OVCAR5 cells after 48 hrs by MTT assay; format: functional, cell-based; settings: OVCAR-5, 48 h
HL-60 [5] = assay: Induction of apoptosis in human HL60 cells assessed as loss of mitochondrial membrane potential after 24 hrs by Rhodamine-123 staining-based flow cytometric analysis; format: functional, cell-based
[6] = Cell cycle arrest in human HL60 cells assessed as accumulation at G1 phase at 20 uM after 24 hrs by propidium iodide staining-based flow cytometry (reference value: 50.80%); format: functional; settings: HL-60
[7] = Cell cycle arrest in human HL60 cells assessed as accumulation at G1 phase at 10 uM after 24 hrs by propidium iodide staining-based flow cytometry (reference value: 50.80%); format: functional; settings: HL-60
HL-60 [8] = assay: Induction of apoptosis in human HL60 cells assessed as loss of mitochondrial membrane potential at 30 uM after 24 hrs by Rhodamine-123 staining-based flow cytometric analysis (reference value: 6%); format: functional
HL-60 [9] = assay: Cytotoxicity against human HL60 cells by MTT assay; format: functional, cell-based; settings: TDE = time-dependent effect
In short: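 Cells grown in RPMI-1640 with 10% heat-inactivated FBS at 37 °C, 5% CO₂, seeded at 6000 cells/well and exposed to test material for 48 hr. DMSO vehicle kept below 1% final. MTT (2.5 mg/mL) added for 4 hr, formazan dissolved in DMSO, OD read at 540 nm (reference 620 nm). Growth calculated as treated vs untreated absorbance.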

[10] = Cell cycle arrest in human HL60 cells assessed as accumulation at S phase at 10 uM after 24 hrs by propidium iodide staining-based flow cytometry (reference value: 46.82%); format: functional; settings: HL-60
[11] = Cell cycle arrest in human HL60 cells assessed as accumulation at G1 phase at 30 uM after 24 hrs by propidium iodide staining-based flow cytometry (reference value: 50.80%); format: functional; settings: HL-60
HL-60 [12] = assay: Induction of apoptosis in human HL60 cells at 30 uM after 24 hrs by propidium iodide staining-based flow cytometry (reference value: 1.49%); format: functional
HL-60 [13] = assay: Induction of apoptosis in human HL60 cells at 20 uM after 24 hrs by propidium iodide staining-based flow cytometry (reference value: 1.49%); format: functional
[14] = Cell cycle arrest in human HL60 cells assessed as accumulation at S phase at 30 uM after 24 hrs by propidium iodide staining-based flow cytometry (reference value: 46.82%); format: functional; settings: HL-60
HL-60 [15] = assay: Induction of apoptosis in human HL60 cells assessed as loss of mitochondrial membrane potential at 10 uM after 24 hrs by Rhodamine-123 staining-based flow cytometric analysis (reference value: 6%); format: functional
HL-60 [16] = assay: Induction of apoptosis in human HL60 cells assessed as loss of mitochondrial membrane potential at 20 uM after 24 hrs by Rhodamine-123 staining-based flow cytometric analysis (reference value: 6%); format: functional
HL-60 [17] = assay: Induction of apoptosis in human HL60 cells assessed as membrane blebbing at 20 to 30 uM after 24 hrs by fluorescent microscopy; format: functional, cell-based
HL-60 [18] = assay: Induction of apoptosis in human HL60 cells at 10 uM after 24 hrs by propidium iodide staining-based flow cytometry (reference value: 1.49%); format: functional
[19] = Cell cycle arrest in human HL60 cells assessed as accumulation at G2 phase at 20 uM after 24 hrs by propidium iodide staining-based flow cytometry (reference value: 2.39%); format: functional; settings: HL-60
[20] = Cell cycle arrest in human HL60 cells assessed as accumulation at G2 phase at 10 uM after 24 hrs by propidium iodide staining-based flow cytometry (reference value: 2.39%); format: functional; settings: HL-60
[21] = Cell cycle arrest in human HL60 cells assessed as accumulation at S phase at 20 uM after 24 hrs by propidium iodide staining-based flow cytometry (reference value: 46.82%); format: functional; settings: HL-60
[22] = Cell cycle arrest in human HL60 cells assessed as accumulation at G2 phase at 30 uM after 24 hrs by propidium iodide staining-based flow cytometry (reference value: 2.39%); format: functional; settings: HL-60
HL-60 [23] = assay: Induction of apoptosis in human HL60 cells assessed as chromatin condensation at 20 to 30 uM after 24 hrs by fluorescent microscopy; format: functional, cell-based
HL-60 [24] = assay: Induction of apoptosis in human HL60 cells assessed as nuclear fragmentation at 20 to 30 uM after 24 hrs by fluorescent microscopy; format: functional, cell-based

Compound | IC50 [1] | IC50 [2] | IC50 (HT-29) | IC50 [3] | IC50 [4] | other results
c1ccc([Se][Se]c2ccccn2)nc1 | 28 µM | 26 µM | 30 µM | 29 µM | 27 µM | 
Oc1ccc([Se][Se]c2ccc(O)cc2)cc1 | 13 µM | 29 µM | 37 µM | 33 µM | 27 µM | 
c1ccc2c([Se][Se]c3cccc4ccccc34)cccc2c1 | 16 µM | 40 µM | 34 µM | 32 µM | 25 µM | 
CCc1ccccc1[Se][Se]c1ccccc1CC | 28 µM | 43 µM | 56 µM | 42 µM | 38 µM | 
c1ccc([Se][Se]c2ccccc2)cc1 | 32 µM | 42 µM | 31 µM | 38 µM | 38 µM | 
OCc1ccccc1[Se][Se]c1ccccc1CO | 14 µM | 28 µM | 25 µM | 27 µM | 16 µM | 
Oc1ccccc1[Se][Se]c1ccccc1O | 14 µM | 25 µM | 23 µM |  | 21 µM | 
Cc1ccc([Se][Se]c2ccc(C)cc2)cc1 | 33 µM | 29 µM | 37 µM | 29 µM | 31 µM | 
COc1ccc([Se][Se]c2ccc(OC)cc2)cc1 | 12 µM | 27 µM | 24 µM | 28 µM | 26 µM | 
OCc1ccc([Se][Se]c2ccc(CO)cc2)cc1 | 11 µM | 26 µM | 27 µM | 30 µM | 24 µM | 
FC(F)(F)c1cc([Se][Se]c2cc(C(F)(F)F)cc(C(F)(F)F)c2)cc(C(F)(F)F)c1 | 8 µM | 13 µM | 21 µM | 24 µM | 20 µM | Activity (HL-60 [5]): Dose-dependent effect; Activity [6]: 50.8%; Activity [7]: 49.7%; Activity (HL-60 [8]): 58%; inhibition (HL-60 [9]): tde; Activity [10]: 48.4%; Activity [11]: 46.1%; Activity (HL-60 [12]): 23.94%; Activity (HL-60 [13]): 5.65%; Activity [14]: 53.9%; Activity (HL-60 [15]): 11%; Activity (HL-60 [16]): 20%; Activity (HL-60 [17]): Active; Activity (HL-60 [18]): 2.45%; Activity [19]: 3.78%; Activity [20]: 1.93%; Activity [21]: 45.5%; Activity [22]: 0%; Activity (HL-60 [23]): Active; Activity (HL-60 [24]): Active
Cc1cc(C)cc([Se][Se]c2cc(C)cc(C)c2)c1 | 23 µM | 30 µM | 36 µM | 33 µM | 34 µM | 
Cc1cccc(C)c1[Se][Se]c1c(C)cccc1C | 27 µM | 33 µM | 35 µM | 40 µM | 39 µM | 
